Measurements: ChEMBL document CHEMBL1138247 (J Med Chem, 2007)

Assays:
[1] = molecular target: Integrin alpha-4/beta-1 (Homo sapiens, UniProt P05556+P13612); assay: Inhibition of integrin alpha4beta1 receptor-mediated human Molt-4 cell adhesion to CS1 peptide; assay type: cell-based
[2] = Partition coefficient, log P of the compound; assay type: physicochemical; conditions: octanol/water
In short: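 logP extrapolated from reverse-phase HPLC retention time converted to capacity factor k, against a standard calibration curve built from compounds of known logP.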

Integrin alpha-4/beta-1, sequence (P05556 whole entry): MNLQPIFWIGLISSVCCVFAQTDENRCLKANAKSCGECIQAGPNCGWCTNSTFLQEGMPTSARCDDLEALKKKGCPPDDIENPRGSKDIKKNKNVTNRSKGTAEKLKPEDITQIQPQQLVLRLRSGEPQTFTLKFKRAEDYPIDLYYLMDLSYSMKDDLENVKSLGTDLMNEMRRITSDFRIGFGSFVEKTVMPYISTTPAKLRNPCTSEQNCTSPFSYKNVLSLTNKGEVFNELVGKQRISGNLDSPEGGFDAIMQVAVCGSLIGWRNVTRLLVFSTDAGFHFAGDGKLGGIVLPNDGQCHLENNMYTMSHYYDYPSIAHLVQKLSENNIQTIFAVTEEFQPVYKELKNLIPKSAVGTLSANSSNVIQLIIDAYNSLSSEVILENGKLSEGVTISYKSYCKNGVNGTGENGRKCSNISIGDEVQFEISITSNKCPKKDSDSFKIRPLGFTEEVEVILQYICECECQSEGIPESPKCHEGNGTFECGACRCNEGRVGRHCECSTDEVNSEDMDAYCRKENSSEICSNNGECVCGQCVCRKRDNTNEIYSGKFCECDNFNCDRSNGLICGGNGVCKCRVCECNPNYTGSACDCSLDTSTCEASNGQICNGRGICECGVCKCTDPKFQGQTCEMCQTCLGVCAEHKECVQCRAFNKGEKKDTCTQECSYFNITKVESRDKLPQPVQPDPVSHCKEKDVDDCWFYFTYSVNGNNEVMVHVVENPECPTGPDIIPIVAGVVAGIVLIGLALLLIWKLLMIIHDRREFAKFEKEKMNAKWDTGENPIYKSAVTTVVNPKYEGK
Integrin alpha-4/beta-1, sequence (P13612 whole entry): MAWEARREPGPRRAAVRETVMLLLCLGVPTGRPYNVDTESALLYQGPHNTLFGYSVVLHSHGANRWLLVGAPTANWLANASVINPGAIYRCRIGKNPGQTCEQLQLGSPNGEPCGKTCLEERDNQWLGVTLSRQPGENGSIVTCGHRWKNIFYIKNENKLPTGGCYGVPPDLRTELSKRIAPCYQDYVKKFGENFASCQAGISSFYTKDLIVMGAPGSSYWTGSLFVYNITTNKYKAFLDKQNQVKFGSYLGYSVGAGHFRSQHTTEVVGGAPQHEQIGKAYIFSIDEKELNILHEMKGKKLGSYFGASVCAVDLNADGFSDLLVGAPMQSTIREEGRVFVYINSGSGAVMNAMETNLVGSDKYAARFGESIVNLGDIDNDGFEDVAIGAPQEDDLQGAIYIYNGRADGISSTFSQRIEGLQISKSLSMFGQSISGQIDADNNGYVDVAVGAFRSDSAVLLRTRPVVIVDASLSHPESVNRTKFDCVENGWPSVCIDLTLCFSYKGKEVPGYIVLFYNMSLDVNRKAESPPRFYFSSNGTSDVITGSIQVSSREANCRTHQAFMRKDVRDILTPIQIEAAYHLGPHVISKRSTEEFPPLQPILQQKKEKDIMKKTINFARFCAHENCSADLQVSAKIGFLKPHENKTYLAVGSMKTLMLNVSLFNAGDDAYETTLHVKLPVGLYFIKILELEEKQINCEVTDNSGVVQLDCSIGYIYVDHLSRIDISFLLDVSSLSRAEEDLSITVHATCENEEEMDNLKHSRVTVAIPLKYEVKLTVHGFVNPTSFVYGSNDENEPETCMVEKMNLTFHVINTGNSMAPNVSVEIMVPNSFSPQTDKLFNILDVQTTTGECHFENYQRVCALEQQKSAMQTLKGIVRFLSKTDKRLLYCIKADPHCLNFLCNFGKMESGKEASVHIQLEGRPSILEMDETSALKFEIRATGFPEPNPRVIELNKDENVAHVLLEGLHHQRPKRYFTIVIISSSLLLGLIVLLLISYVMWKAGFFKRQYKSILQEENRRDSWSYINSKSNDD

NC(=O)C1(NC(=O)[C@@H](CCCC(=O)O)NC(=O)[C@@H](CCCCNC(=O)/C=C/c2cccnc2)NC(=O)c2ccc(Nc3nc4ccccc4[nH]3)cc2)CCCCC1
IC50 [1]: 420 nM | logP [2]: 1.83

NC(=O)C1(NC(=O)[C@@H](CCCC(=O)O)NC(=O)[C@@H](CCCCNC(=O)/C=C/c2cccnc2)NC(=O)c2cccc(Nc3nc4ccccc4[nH]3)c2)CCCCC1
IC50 [1]: 186 nM | logP [2]: 2.12

NC(=O)C1(NC(=O)[C@@H](CCCC(=O)O)NC(=O)[C@@H](CCCCNC(=O)/C=C/c2cccnc2)NC(=O)Cc2ccc(Nc3nc4ccccc4[nH]3)cc2)CCCCC1
IC50 [1]: 0.305 nM | logP [2]: 2.23

NC(=O)C1(NC(=O)[C@@H](CCCC(=O)O)NC(=O)[C@@H](CCCCNC(=O)/C=C/c2cccnc2)NC(=O)CCc2ccc(Nc3nc4ccccc4[nH]3)cc2)CCCCC1
IC50 [1]: 344 nM | logP [2]: 2.8

Cc1cccc2[nH]c(Nc3ccc(C(=O)N[C@H](CCCCNC(=O)/C=C/c4cccnc4)C(=O)N[C@H](CCCC(=O)O)C(=O)NC4(C(N)=O)CCCCC4)cc3)nc12
IC50 [1]: 655 nM | logP [2]: 1.86

NC(=O)C1(NC(=O)[C@@H](CCCC(=O)O)NC(=O)[C@@H](CCCCNC(=O)/C=C/c2cccnc2)NC(=O)Cc2ccc(Nc3nc4cc(Br)ccc4[nH]3)cc2)CCCCC1
IC50 [1]: 340 nM | logP [2]: 1.96

CC(C(=O)N[C@H](CCCCNC(=O)/C=C/c1cccnc1)C(=O)N[C@H](CCCC(=O)O)C(=O)NC1(C(N)=O)CCCCC1)c1ccc(Nc2nc3ccccc3[nH]2)cc1 (stereo partly specified)
IC50 [1]: 444 nM | logP [2]: 2.63

Cc1cccc2[nH]c(Nc3ccc(CC(=O)N[C@H](CCCCNC(=O)/C=C/c4cccnc4)C(=O)N[C@H](CCCC(=O)O)C(=O)NC4(C(N)=O)CCCCC4)cc3)nc12
IC50 [1]: 27.5 nM | logP [2]: 2.58
